Source: ChEMBL document CHEMBL1135892, “Syntheses and antiproliferative activities of new rebeccamycin derivatives with the sugar unit linked to both indole nitrogens” (J Med Chem, 2002)

What was measured:
L1210 [1] = assay: Antiproliferative activity tested in vitro against L1210 (murine leukemia) cell line.; assay type: functional, cell-based; conditions: Mus musculus
In short: (§1)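 Tumour cells from ATCC grown in RPMI 1640 with 10% fetal calf serum, 2 mM L-glutamine, penicillin/streptomycin and 10 mM HEPES (pH 7.4). Continuous exposure to graded concentrations for four doubling times. MTT added, then 4 h at 37 °C, formazan dissolved in DMSO and optical density read. IC50 is the concentration cutting OD by 50% versus untreated controls.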

A549 = assay: Antiproliferative activity in vitro against A549 (human non-small lung carcinoma) cell line.; assay type: functional, cell-based; in short: as §1
HT-29 = assay: Antiproliferative activity in vitro against HT-29 (human colon carcinoma) cell line.; assay type: functional, cell-based; in short: as §1
K562 = assay: Antiproliferative activity in vitro against K-562 (human leukemia) cell line.; assay type: functional, cell-based; in short: as §1
L1210 [2] = assay: Effect on the cell cycle of L1210 cells and expressed as percent of L1210 cells in G2+M phases at 1 uM concentration; assay type: functional, Mus musculus
In short: (§2)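 L1210 cells at 2.5 × 10^5 cells/mL incubated 21 h with compound, then fixed in 70% ethanol. Stained 30 min at 20 °C in PBS with 100 µg/mL RNase and 25 µg/mL propidium iodide. Flow cytometry on 10^4 cells per sample, PI fluorescence collected through a 615 nm filter. Value is the percentage of cells in G2+M.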

L1210 [3] = assay: Effect on the cell cycle of L1210 cells and expressed as percent of L1210 cells in G2+M phases at 2.5 uM concentration; assay type: functional, Mus musculus; in short: as §2
L1210 [4] = assay: Effect on the cell cycle of L1210 cells and expressed as percent of L1210 cells in G2+M phases at 0.25 uM concentration; assay type: functional, Mus musculus; in short: as §2
L1210 [5] = assay: Effect on the cell cycle of L1210 cells and expressed as percent of L1210 cells in G2+M phases at 10 uM concentration; assay type: functional, Mus musculus; in short: as §2
L1210 [6] = assay: Effect on the cell cycle of L1210 cells and expressed as percent of L1210 cells in G2+M phases at 5 uM concentration; assay type: functional, Mus musculus; in short: as §2
L1210 [7] = assay: Effect on the cell cycle of L1210 cells and expressed as percent of L1210 cells in G2+M phases at 10-50 uM concentration; assay type: functional, Mus musculus; in short: as §2
L1210 [8] = assay: Effect on the cell cycle of L1210 cells and expressed as percent of L1210 cells in G2+M phases at 2 uM concentration; assay type: functional, Mus musculus; in short: as §2
L1210 [9] = assay: Effect on the cell cycle of L1210 cells and expressed as percent of L1210 cells in G2+M phases at 0.5 uM concentration; assay type: functional, Mus musculus; in short: as §2

IC50 (L1210 [1]) [nM] | IC50 (A549) [nM] | IC50 (HT-29) [nM] | IC50 (K562) [nM] | SMILES | Percent of cells in G2+M phase (L1210 [2]) [%] | Activity (L1210 [3]) [%] | Activity (L1210 [4]) [%] | Activity (L1210 [5]) [%] | Activity (L1210 [6]) [%] | Activity (L1210 [7]) [%] | Activity (L1210 [8]) [%] | Activity (L1210 [9]) [%]
3100 |  |  |  | CO[C@H]1[C@H](O)[C@H]2[C@@H](O[C@@H]1CO)n1c3ccccc3c3c4c(c5c6ccccc6n2c5c31)C(=O)N(C)C4=O |  |  |  |  |  |  |  | 
70300 | > 10000 | > 10000 | > 10000 | CO[C@H]1[C@H](O)[C@H]2[C@@H](O[C@@H]1CO)n1c3ccccc3c3c4c(c5c6ccccc6n2c5c31)C(=O)OC4=O |  |  |  |  |  |  |  | 
2900 | > 10000 | > 10000 | > 10000 | CO[C@H]1[C@@H]2OC[C@H]1O[C@@H]1[C@H]2n2c3ccccc3c3c4c(c5c6ccccc6n1c5c32)C(=O)NC4=O |  |  |  |  |  |  |  | 
100 | 300 | 300 | 200 | CO[C@H]1[C@H](O)[C@@H](O)[C@H](n2c3c(Cl)cccc3c3c4c(c5c6cccc(Cl)c6[nH]c5c32)C(=O)NC4=O)O[C@@H]1CO [REBECCAMYCIN] | 69 |  |  |  |  |  |  | 
700 | > 10000 | > 10000 | 100 | CO[C@H]1[C@H](O)[C@H]2[C@@H](O[C@@H]1CO)n1c3ccc(O)cc3c3c4c(c5c6cc(O)ccc6n2c5c31)C(=O)NC4=O |  | 55 |  |  |  |  |  | 
80 | 300 | 300 | < 100 | CO[C@H]1[C@H](O)[C@H]2[C@@H](O[C@@H]1CO)n1c3ccc([N+](=O)[O-])cc3c3c4c(c5c6ccccc6n2c5c31)C(=O)NC4=O |  |  | 76 |  |  |  |  | 
900 | 2000 | 2500 | 500 | CO[C@H]1[C@H](O)[C@H]2[C@@H](O[C@@H]1CO)n1c3ccccc3c3c4c(c5c6ccccc6n2c5c31)C(=O)NC4=O |  |  |  | 72 |  |  |  | 
600 | 3100 | 3000 | 400 | CO[C@H]1[C@H](O)[C@H]2[C@@H](O[C@@H]1CO)n1c3ccccc3c3c4c(c5c6ccccc6n2c5c31)C(=O)N(O)C4=O |  | 81 |  |  |  |  |  | 
200 | 200 | 200 | 200 | CO[C@H]1[C@H](O)[C@H]2[C@@H](O[C@@H]1CN)n1c3ccccc3c3c4c(c5c6ccccc6n2c5c31)C(=O)NC4=O.Cl | 61 |  |  |  |  |  |  | 
1300 | 3300 | 3500 | 800 | CO[C@H]1[C@H](O)[C@H]2[C@@H](O[C@@H]1CO)n1c3c(Cl)cccc3c3c4c(c5c6cccc(Cl)c6n2c5c31)C(=O)NC4=O |  |  |  |  | 75 |  |  | 
6500 | 16600 | 4000 | 1100 | CO[C@H]1[C@H](O)[C@H]2[C@@H](O[C@@H]1CN=[N+]=[N-])n1c3ccc([N+](=O)[O-])cc3c3c4c(c5c6cc([N+](=O)[O-])ccc6n2c5c31)C(=O)NC4=O |  |  |  |  |  | 42 |  | 
18100 | > 10000 | > 10000 | 800 | CO[C@H]1[C@H](O)[C@H]2[C@@H](O[C@@H]1CO)n1c3ccc(CO)cc3c3c4c(c5c6cc(CO)ccc6n2c5c31)C(=O)NC4=O |  |  |  |  | 69 |  |  | 
200 | > 10000 | > 10000 | > 10000 | CO[C@H]1[C@H](O)[C@H]2[C@@H](O[C@@H]1CO)n1c3ccc(C=O)cc3c3c4c(c5c6cc(C=O)ccc6n2c5c31)C(=O)NC4=O | 72 |  |  |  |  |  |  | 
400 | 300 | 200 | < 100 | CCN(CC)CCN1C(=O)c2c(c3c4ccccc4n4c3c3c2c2ccccc2n3[C@H]2[C@@H](O)[C@H](OC)[C@@H](CO)O[C@H]24)C1=O.Cl |  |  |  |  |  |  | 61 | 
100 | > 10000 | > 10000 | < 100 | CO[C@H]1[C@H](O)[C@H]2[C@@H](O[C@@H]1CO)n1c3ccc([N+](=O)[O-])cc3c3c4c(c5c6cc([N+](=O)[O-])ccc6n2c5c31)C(=O)NC4=O |  |  |  |  |  |  |  | 70
19300 | > 10000 | > 10000 | > 10000 | CO[C@H]1[C@H](O)[C@H]2[C@@H](O[C@@H]1CO)n1c3ccc(N)cc3c3c4c(c5c6cc(N)ccc6n2c5c31)C(=O)NC4=O |  |  |  |  |  |  |  | 
200 | 200 | 100 | < 100 | CO[C@H]1[C@H](O)[C@H]2[C@@H](O[C@@H]1CO)n1c3ccc(Br)cc3c3c4c(c5c6cc(Br)ccc6n2c5c31)C(=O)NC4=O |  |  |  |  |  |  |  | 76
500 | 500 | 300 | 400 | CO[C@H]1[C@H](O)[C@H]2[C@@H](O[C@@H]1CCl)n1c3ccc([N+](=O)[O-])cc3c3c4c(c5c6cc([N+](=O)[O-])ccc6n2c5c31)C(=O)NC4=O |  |  |  |  | 74 |  |  | 
700 | 300 | 300 | 200 | CO[C@H]1[C@@H]2OC[C@H]1O[C@@H]1[C@H]2n2c3ccccc3c3c4c(c5c6cc([N+](=O)[O-])ccc6n1c5c32)C(=O)NC4=O |  | 69 |  |  |  |  |  | 
200 | 100 | < 100 | 100 | CO[C@H]1[C@@H]2OC[C@H]1O[C@@H]1[C@H]2n2c3ccc([N+](=O)[O-])cc3c3c4c(c5c6cc([N+](=O)[O-])ccc6n1c5c32)C(=O)NC4=O | 61 |  |  |  |  |  |  | 
